Test [1] has as its system MDCK. The test is described as follows: Induction of intracellular calcium level in MDCK cells at 100 uM by Fura-2 in calcium free medium in presence of phospholipase C inhibitor U73122. Particulars: Canis lupus familiaris. Background: Calcium assays in cells follow changes in intracellular calcium, usually with a dye or a luminescent sensor.
The test system of test [2] is MDCK. Description: Induction of intracellular calcium level in MDCK cells assessed as net peak value at 10 uM by Fura-2 in calcium free medium. It counts as functional, Canis lupus familiaris. In short, it runs like this: (§1)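 Fura-2-loaded MDCK suspension (0.5 million cells/mL) in Ca2+-free medium, where CaCl2 was replaced by 0.1 mM EGTA; 25 °C, stirred cuvette. Signals recorded at 340/380 nm excitation and 510 nm emission every 1 s. Store depletion used 1 μM thapsigargin, applied before compound or after 220 s compound preincubation. Phospholipase C tests used 10 μM ATP and 2 μM U73122. [Ca2+]i calculated with Kd 155 nM. Means ± SEM, n = 5.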

Test [3] deals with MDCK. Description: Induction of intracellular calcium level in MDCK cells at 10 uM by Fura-2 in calcium free medium in presence of 10 uM U73343 inactive analogue of U73122 phospholipase C inhibitor. It counts as functional, cell-based. Conditions: Canis lupus familiaris. The method in brief:
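MDCK cells were trypsinized, recovered 1 h, then loaded with 2 μM fura-2/AM for 30 min at 25 °C. They were read in a stirred cuvette at 25 °C (0.5 million cells/mL) in Ca2+-free medium with 0.1 mM EGTA in place of CaCl2. Ex 340/380 nm, em 510 nm, 1 s intervals. Pretreatment was 2 μM U73122 or 10 μM U73343 before ATP. Kd 155 nM; n=5.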

In test [4] the test system is MDCK. The test is described as follows: Induction of intracellular calcium level in MDCK cells at 100 uM by Fura-2 in presence of calcium and 1 uM nicardipine L-type calcium channel blocker. It counts as functional, cell-based. Conditions: Canis lupus familiaris. The method in brief: (§2)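 Fura-2-loaded MDCK cells in Ca2+-containing medium at 25 °C, pretreated 1 min with the 1 μM L-type blocker before 100 μM compound was added at 30 s. Response taken as net area under the [Ca2+]i curve from 30 to 250 s, expressed as percent of unblocked control. Means ± SEM of five experiments.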

In test [5] the test system is MDCK. Description: Cytotoxicity against MDCK cells assessed as decrease in cell viability after 16 hrs by tetrazolium salt WST-1 assay. It counts as functional, cell-based. Particulars: Canis lupus familiaris. In short, it runs like this: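 MDCK cells plated at 1 × 10^4 per well and grown 24 h to 70% confluence, then exposed 16 h to compound (0–2 mM range). Cells washed, then incubated 2 h at 37 °C with WST-1; absorbance read at 450 nm. Values expressed as percent of vehicle control (0.1% DMSO). n = 5.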
Background: Tetrazolium assays rely on reduction of a dye to a coloured formazan, in cell work by metabolically active cells.

For test [6], the system named is MDCK. The test is described as follows: Induction of intracellular calcium level in MDCK cells at 100 uM by Fura-2 in presence of calcium and 10 nM phorbol myristate acetate protein kinase C activator. Type of test: functional, cell-based. Particulars: Canis lupus familiaris. In short, it runs like this: (§3)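 Fura-2-loaded MDCK cells in Ca2+-containing medium (2 mM CaCl2, pH 7.4) at 25 °C, pretreated with 10 nM phorbol myristate acetate or 2 μM GF109203X before 100 μM compound. [Ca2+]i was read from the 340/380 nm fura-2 ratio. n = 5.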

Test [7] concerns MDCK. Description: Induction of intracellular calcium level in MDCK cells assessed as sustained phase at 100 uM within 250 secs by Fura-2 in presence of extracellular calcium. Type of test: functional, cell-based. Particulars: Canis lupus familiaris. The method in brief: (§4)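 Trypsinized cells recovered 1 h, then loaded with 2 μM fura-2/AM for 30 min at 25 °C. Cells washed and resuspended in Ca2+-containing medium (2 mM CaCl2, 2 mM HEPES, pH 7.4); 0.5 million cells/mL in a stirred cuvette at 25 °C. Compound added at 30 s and recorded to 250 s. Excitation at 340/380 nm, emission at 510 nm. Calibration used Triton X-100 then 10 mM EGTA; Kd 155 nM. n = 5.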

Test [8] deals with MDCK. The test is described as follows: Cell cycle arrest in MDCK cells assessed as accumulation at G1 phase at 100 uM after 16 hrs by flow cytometric analysis (reference value: 55.7%). It counts as functional, Canis lupus familiaris.
Test [9] has as its system MDCK. The test is described as follows: Induction of intracellular calcium level in MDCK cells at 100 uM preincubated 220 secs by Fura-2 in calcium free medium in presence of endoplasmic reticulum Ca2+-ATPase inhibitor thapsigargin. Particulars: Canis lupus familiaris. Type of test: functional, cell-based. The method in brief: as §1
Test [10] has as its system MDCK. The test is described as follows: Induction of intracellular calcium level in MDCK cells at 1 uM by Fura-2 in presence of extracellular calcium. Conditions: Canis lupus familiaris.
Test [11] relates to MDCK. The test is described as follows: Induction of intracellular calcium level in MDCK cells assessed as rise in fura-2 340/380 excitation signal ratio at 100 uM treated at 30 secs by Fura-2 in presence of extracellular calcium. Type of test: functional, cell-based. Conditions: Canis lupus familiaris. The method in brief: as §4
In test [12] the test system is MDCK. The test is described as follows: Induction of intracellular calcium level in MDCK cells at 100 uM assessed as calcium influx by Fura-2 in presence of calcium and 1 uM diltiazem L-type calcium channel blocker. It counts as functional, cell-based. Conditions: Canis lupus familiaris. In short, it runs like this:
as §2

Test [13] relates to MDCK. The test is described as follows: Cell cycle arrest in MDCK cells assessed as accumulation at G2/M phase at 100 uM after 16 hrs by flow cytometric analysis (reference value: 19.8%). It counts as functional, Canis lupus familiaris. On the technique in general: A flow cytometer gives signals particle by particle.
Test [14] deals with MDCK. Description: Induction of intracellular calcium level in MDCK cells at 25 to 100 uM by Fura-2 in presence of extracellular calcium. Type of test: functional, cell-based. Particulars: Canis lupus familiaris. The method in brief: as §4
The subject of test [15] is MDCK. The test is described as follows: Induction of intracellular calcium level in MDCK cells at 100 uM by Fura-2 in presence of calcium and 2 uM GF109203 X acetate protein kinase C inhibitor. Type of test: functional, cell-based. Conditions: Canis lupus familiaris. In short, it runs like this:
as §3

Test [16] deals with MDCK. The test is described as follows: Cell cycle arrest in MDCK cells assessed as accumulation at subG1 phase at 100 uM after 16 hrs by flow cytometric analysis (reference value: 0.5%). Type of test: functional, Canis lupus familiaris.
The subject of test [17] is MDCK. Description: Cell cycle arrest in MDCK cells assessed as accumulation at S phase at 100 uM after 16 hrs by flow cytometric analysis (reference value: 24.5%). Type of test: functional, Canis lupus familiaris.
Test [18] deals with MDCK. Description: Induction of intracellular calcium level in MDCK cells at 100 uM by Fura-2 in calcium free medium in presence of endoplasmic reticulum Ca2+-ATPase inhibitor thapsigargin. Conditions: Canis lupus familiaris. It counts as functional, cell-based. The method in brief: as §1
Test [19] concerns MDCK. The test is described as follows: Induction of intracellular calcium level in MDCK cells at 100 uM assessed as calcium influx by Fura-2 in presence of calcium and 1 uM verapamil L-type calcium channel blocker. Particulars: Canis lupus familiaris. It counts as functional, cell-based. In short, it runs like this:
as §2

Test [20] concerns MDCK. Description: Induction of intracellular calcium level in MDCK cells at 50 uM by Fura-2 in presence of calcium relative to diallyl trisulfide. It counts as functional.

Active and inactive are the calls of the source. No cut-off for these calls is given here.

As usually defined, the IC50 is the midpoint of a concentration-inhibition curve.

For the compound `Nc1ncnc2c1ncn2[C@@H]1O[C@H](COP(=O)(O)OP(=O)(O)OP(=O)(O)O)[C@@H](O)[C@H]1O` [ADENOSINE TRIPHOSPHATE], the outcome in the test with MDCK [1] was inactive. In addition, the Activity with MDCK [2] worked out at 132 nM. Further, the outcome in the test with MDCK [3] was Active.
Regarding `C=CCSSSCC=C` [ALLITRIDIN], the outcome in the test on MDCK [4], in the test with MDCK [9], with MDCK [10] and in the test with MDCK [18] was inactive. The concentration for half-maximal inhibition (IC50) with MDCK [5] stood at 0.05 mM. The outcome with MDCK [1], with MDCK [6], in the test on MDCK [7], in the test on MDCK [11], in the test on MDCK [12] and with MDCK [15] was Active. In the test with MDCK [19], the outcome was Active. The Activity with MDCK [8] is 26.8%; in the test on MDCK [13], 38.6%; in the test on MDCK [14], “Dose-dependent effect”; in the test with MDCK [16] it was 33.1%; with MDCK [17], 34.6%.
Turning to `C=CCSCC=C` [DIALLYL SULFIDE], the Activity entry with MDCK [5] is “Dose-dependent effect”; in the test on MDCK [8], 53.3%; in the test on MDCK [13], 19%; in the test on MDCK [16] it was 1.1%; in the test with MDCK [17] it was 27.7%. In addition, the IC50 with MDCK [5] stood at 3.26 mM. In the test on MDCK [20] (Canis lupus familiaris), the outcome was inactive.
Consider `C=CCSSCC=C` [DIALLYLDISULFIDE], for which the Activity result in the test with MDCK [5] was “Dose-dependent effect”; in the test on MDCK [8], 53.3%; in the test on MDCK [20], 45.6%; in the test on MDCK [13], 20%; in the test with MDCK [16] it was 7.1%; in the test with MDCK [17], 26.8%. Further, the IC50 in the test on MDCK [5] is 1.82 mM.
